# Measured values published in PMC9810080 (Biochemistry, 2022).
# Residues, ends and D or L forms follow the SMILES beside them.
# Legend:
# [1] = target: Ca^2+-bound CaM C-lobe (residues 80–149) (Homo sapiens, UniProt P0DP23); test: ITC, peptide binding to isolated CaM C-lobe; details: for ΔH1: ITC one-site model, isolated CaM C-lobe, 27 °C, pH 7.0, 1 mM CaCl2; for fold decrease in binding affinity to CaM C-lobe caused by mutation: versus CaM2^WT, ITC
# How it was run: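 Wild-type and point-mutant CNGB1 peptides (DMSO-d6 stocks, UV–vis quantified) and the recombinant Ca2+-bound CaM C-lobe fragment were exchanged into 20 mM Tris pH 7.0, 100 mM KCl, 1 mM CaCl2. At 27 °C, 50 μM peptide in the cell was titrated with 0.5 mM C-lobe over 34 injections. Isotherms were fitted to a one-site model.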
# Ca^2+-free CaM (apoCaM) = Ca^2+-free CaM (apoCaM) (Homo sapiens, UniProt P0DP23); test: ITC, peptide binding to Ca2+-free CaM; details: ITC one-site model; 27 °C; 20 mM Tris pH 8.0, 100 mM KCl, 2 mM EGTA
# How it was run: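 Recombinant calmodulin (Ca²⁺-free) titrated into a synthetic CNGB1 CaM-binding-domain peptide (residues 1120–1147; dissolved in DMSO-d₆, quantified by UV–vis). Both were exchanged into 20 mM Tris pH 8.0, 100 mM KCl, 2 mM EGTA. Peptide was 50 μM in the cell and CaM was 0.5 mM in the syringe, over 34 injections at 27 °C. The isotherm was fit to a one-site model for ΔH.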
# [2] = target: Ca^2+-bound CaM (full-length calmodulin) (Homo sapiens, UniProt P0DP23); test: ITC, peptide binding to full-length Ca2+-bound CaM; details: for K2: association constant, site 2; for K2 / ΔH1 / ΔH2: ITC two-site model, 27 °C, pH 7.0, 1 mM CaCl2; for ΔH1: higher-affinity exothermic site; for ΔH2: lower-affinity endothermic site
# How it was run: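 Calorimetry at 27 °C used CNGB1 CaM-binding-domain peptides (DMSO-d6 stocks, quantified by UV–vis) and recombinant Ca2+-bound CaM, both exchanged into 20 mM Tris pH 7.0, 100 mM KCl, 1 mM CaCl2. Peptide at 50 μM in the cell was titrated with 0.5 mM CaM over 34 injections, and the isotherm was fitted to a two-site model. The apoCaM comparison used 20 mM Tris pH 8.0, 100 mM KCl, 2 mM EGTA with a one-site fit.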
# [3] = target: Ca^2+-bound CaM N-lobe (residues 1–80) (Homo sapiens, UniProt P0DP23); test: ITC, peptide binding to isolated CaM N-lobe; details: for ΔH1: ITC, isolated CaM N-lobe, 27 °C, pH 7.0, 1 mM CaCl2
# How it was run: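 The isolated recombinant Ca2+-bound CaM N-lobe and CNGB1 peptides (DMSO-d6 stocks, UV–vis quantified) were buffer-exchanged into 20 mM Tris pH 7.0, 100 mM KCl, 1 mM CaCl2. At 27 °C, 50 μM peptide in the cell was titrated with 0.5 mM N-lobe over 34 injections. The CaM1 isotherm was fitted to a one-site model and the CaM2 isotherm to a two-site model.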
SMILES,ΔH1 [1],fold decrease in binding affinity to CaM C-lobe caused by mutation [1],K2 [2],ΔH1 [2] [kcal/mol],ΔH2 [2],ΔH1 [3],other results
CC(C)C[C@H](NC(=O)[C@H](C)NC(=O)[C@H](C)NC(=O)[C@H](CC(C)C)NC(=O)[C@H](CCC(=O)O)NC(=O)[C@H](CCCCN)NC(=O)[C@H](CCC(=O)O)NC(=O)[C@H](CCCNC(=N)N)NC(=O)[C@H](C)NC(=O)[C@H](CCCNC(=N)N)NC(=O)[C@H](CC(C)C)NC(=O)[C@H](Cc1c[nH]cn1)NC(=O)[C@H](C)NC(=O)[C@H](CC(C)C)NC(=O)[C@H](CCCCN)NC(=O)CNC(=O)CNC(=O)[C@H](CCCCN)NC(=O)[C@H](C)NC(=O)CNC(=O)[C@H](CCCCN)NC(=O)CNC(=O)CN)C(=O)N[C@@H](CCC(=O)O)C(=O)N[C@@H](C)C(=O)N[C@@H](C)C(=O)N[C@@H](C)C(=O)N[C@@H](CCCCN)C(=O)O [CaM2^L1136E] (H-GGKGAKGGKLAHLRAREKELAALEAAAK-OH; N-terminus and C-terminus assumed),+2.6 ± 1.8 kcal/mol,more than 500 fold,,,,,
CC(C)C[C@H](NC(=O)[C@H](C)NC(=O)[C@H](C)NC(=O)[C@H](CC(C)C)NC(=O)[C@H](CCC(=O)O)NC(=O)[C@H](CCCCN)NC(=O)[C@H](CC(C)C)NC(=O)[C@H](CCCNC(=N)N)NC(=O)[C@H](C)NC(=O)[C@H](CCCNC(=N)N)NC(=O)[C@H](CC(C)C)NC(=O)[C@H](Cc1c[nH]cn1)NC(=O)[C@H](C)NC(=O)[C@H](CC(C)C)NC(=O)[C@H](CCCCN)NC(=O)CNC(=O)CNC(=O)[C@H](CCCCN)NC(=O)[C@H](C)NC(=O)CNC(=O)[C@H](CCCCN)NC(=O)CNC(=O)CN)C(=O)N[C@@H](CCC(=O)O)C(=O)N[C@@H](C)C(=O)N[C@@H](C)C(=O)N[C@@H](C)C(=O)N[C@@H](CCCCN)C(=O)O [CaM2] (H-GGKGAKGGKLAHLRARLKELAALEAAAK-OH; N-terminus and C-terminus assumed),-2.0 ± 0.1 kcal/mol,,2.9 ± 0.5 × 10^6 M^−1,-4.5 ± 1.6,+16 ± 2 kcal/mol,,ΔH (Ca^2+-free CaM (apoCaM)): +2.1 ± 0.4 kcal/mol; binding stoichiometry at saturation (peptide:CaM) ([2]; biphasic ITC isotherm): two CaM2 molecules are bound to one molecule of CaM
CC(C)C[C@H](NC(=O)[C@H](C)NC(=O)[C@H](C)NC(=O)[C@H](CC(C)C)NC(=O)[C@H](CCC(=O)O)NC(=O)[C@H](CCCCN)NC(=O)[C@H](CC(C)C)NC(=O)[C@H](CCCNC(=N)N)NC(=O)[C@H](C)NC(=O)[C@H](CCCNC(=N)N)NC(=O)[C@H](CCC(=O)O)NC(=O)[C@H](Cc1c[nH]cn1)NC(=O)[C@H](C)NC(=O)[C@H](CC(C)C)NC(=O)[C@H](CCCCN)NC(=O)CNC(=O)CNC(=O)[C@H](CCCCN)NC(=O)[C@H](C)NC(=O)CNC(=O)[C@H](CCCCN)NC(=O)CNC(=O)CN)C(=O)N[C@@H](CCC(=O)O)C(=O)N[C@@H](C)C(=O)N[C@@H](C)C(=O)N[C@@H](C)C(=O)N[C@@H](CCCCN)C(=O)O [CaM2^L1132E] (H-GGKGAKGGKLAHERARLKELAALEAAAK-OH; N-terminus and C-terminus assumed),+3.1 ± 0.5 kcal/mol,more than 500 fold,,,,,
CC[C@H](C)[C@H](NC(=O)[C@H](CC(C)C)NC(=O)[C@H](CCCCN)NC(=O)[C@H](CCC(=O)O)NC(=O)[C@H](CCCCN)NC(=O)[C@@H](NC(=O)[C@H](CCCCN)NC(=O)[C@H](CCC(=O)O)NC(=O)[C@@H](NC(=O)[C@H](CCCNC(=N)N)NC(=O)[C@H](CCC(=O)O)NC(=O)[C@H](CCCCN)NC(=O)[C@H](CCC(=O)O)NC(=O)[C@H](CC(C)C)NC(=O)[C@H](CCCCN)NC(=O)[C@@H](NC(=O)[C@H](CC(C)C)NC(=O)[C@H](CCC(=O)O)NC(=O)[C@H](CCC(N)=O)NC(=O)[C@H](CC(C)C)NC(=O)[C@H](CCCNC(=N)N)NC(=O)[C@H](CC(=O)O)NC(=O)[C@@H](N)CC(N)=O)C(C)C)[C@@H](C)O)C(C)C)C(=O)N[C@@H](CC(=O)O)C(=O)N1CCC[C@H]1C(=O)O [CaM1^F575E] (H-NDRLQELVKLEKERTEKVKEKLIDP-OH; N-terminus and C-terminus assumed),,,,,,+0.7 ± 0.5 kcal/mol,
CC[C@H](C)[C@H](NC(=O)[C@H](CC(C)C)NC(=O)[C@H](CCCCN)NC(=O)[C@H](CCC(=O)O)NC(=O)[C@H](CCCCN)NC(=O)[C@@H](NC(=O)[C@H](CCCCN)NC(=O)[C@H](CCC(=O)O)NC(=O)[C@@H](NC(=O)[C@H](CCCNC(=N)N)NC(=O)[C@H](CCC(=O)O)NC(=O)[C@H](CCCCN)NC(=O)[C@H](Cc1ccccc1)NC(=O)[C@H](CC(C)C)NC(=O)[C@H](CCCCN)NC(=O)[C@@H](NC(=O)[C@H](CC(C)C)NC(=O)[C@H](CCC(=O)O)NC(=O)[C@H](CCC(N)=O)NC(=O)[C@H](CC(C)C)NC(=O)[C@H](CCCNC(=N)N)NC(=O)[C@H](CC(=O)O)NC(=O)[C@@H](N)CC(N)=O)C(C)C)[C@@H](C)O)C(C)C)C(=O)N[C@@H](CC(=O)O)C(=O)N1CCC[C@H]1C(=O)O [CaM1] (H-NDRLQELVKLFKERTEKVKEKLIDP-OH; N-terminus and C-terminus assumed),,,4.2 ± 0.5 × 10^3 M^−1,-7.5 ± 0.2,+40 ± 4 kcal/mol,-2.5 ± 0.2 kcal/mol,fold higher affinity for CaM N-lobe compared to CaM C-lobe ([3]; from ITC with isolated lobes): at least fivefold; fold higher affinity for Ca^2+-bound CaM compared to apoCaM ([2]; comparison of NMR spectral changes and ITC): at least 100 fold
